From article PMC10092581 (Chemistry (Weinheim an Der Bergstrasse, Germany), 2022)
Read-outs that look alike come from different tables or passages of the source.

Key:
[1] = test system: PSN‐1 pancreatic cancer cells; assay: MTT cytotoxicity, 72 h; assay type: cell-based, human; conditions: read-out: IC50 (μM)±SD PSN‐1, MTT test
[2] = test system: A431 cervical carcinoma cells; assay: MTT cytotoxicity, 72 h; assay type: cell-based, human; conditions: read-out: IC50 (μM)±SD A431, MTT test
H157 cells [3] = assay: Apoptosis induction; assay type: cell-based, human; conditions: 48 h, IC50 doses
[4] = test system: HCT‐15 colon cancer cells; assay: MTT cytotoxicity, 72 h; assay type: cell-based, human; conditions: read-out: IC50 (μM)±SD HCT‐15, MTT test
[5] = test system: 2008 ovarian cancer cells; assay: MTT cytotoxicity, 72 h; assay type: cell-based, human; conditions: read-out: IC50 (μM)±SD 2008, MTT test
Procedure, shortened: (§1)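 The 2008 and H157 cells were kept in RPMI-1640, and A375 cells in DMEM, each with 10% FCS, antibiotics and 2 mM glutamine, at 37 °C, 5% CO2. Cells (3–8×10^3/well) were exposed 72 h in triplicate, with DMSO at 0.5% final. MTT was added for 5 h, followed by SDS/0.01 M HCl overnight, then A570 relative to untreated wells. IC50 came from a 4-PL fit, means of ≥4 independent experiments.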

H157 cells [6] = assay: Transmission electron microscopy; assay type: cell-based, human; conditions: 24 h, IC50 concentrations
Procedure, shortened: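 About 10^6 H157 cells were treated 24 h after seeding and incubated a further 24 h; untreated and auranofin-treated cells served as references. Cells were fixed in 1.5% glutaraldehyde in 0.2 M sodium cacodylate pH 7.4, post-fixed in 1% OsO4 and embedded in epoxy. Sections were 1 μm (toluidine blue) or 90 nm (uranyl acetate/lead citrate), imaged at 75 kV.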

[7] = test system: H157 lung carcinoma cells; assay: MTT cytotoxicity, 72 h; assay type: cell-based, human; conditions: read-out: IC50 (μM)±SD H157, MTT test
Procedure, shortened: as §1

A375 melanoma cells = assay: MTT cytotoxicity, 72 h; assay type: cell-based, human; conditions: read-out: IC50 (μM)±SD A375, MTT test
Procedure, shortened: as §1

[8] = test system: MCF‐7 breast cancer cells; assay: MTT cytotoxicity, 72 h; assay type: cell-based, human; conditions: read-out: IC50 (μM)±SD MCF‐7, MTT test
[9] = test system: A2780 ovarian cancer cell spheroids; assay: 3D spheroid cytotoxicity, acid phosphatase; assay type: cell-based, human; conditions: read-out: IC50 (μM)±SD A2780 spheroids; 3D spheroids, 72 h, APH assay
Procedure, shortened: (§2)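 H157 or A2780 cells were seeded at 2.5×10^3 cells/well in round-bottom non-treated plates. The medium was phenol red-free RPMI-1640 with 10% FCS plus 20% methyl cellulose stock solution. Spheroids were exposed 72 h to increasing concentrations, with the compound added from DMSO to a final 0.5%. Viability was read by a modified acid phosphatase assay, and IC50 was fitted by a 4-parameter logistic model.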

[10] = test system: H157 lung cancer cell spheroids; assay: 3D spheroid cytotoxicity, acid phosphatase; assay type: cell-based, human; conditions: read-out: IC50 (μM)±SD H157 spheroids; 3D spheroids, 72 h, APH assay
Procedure, shortened: as §2

[11] = test system: A2780 ADR ovarian cancer cells; assay: MTT cross-resistance, multi-drug resistant ovarian cells; assay type: cell-based, human
Procedure, shortened: (§3)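 A2780 and A2780 ADR cells were grown in RPMI-1640 with 10% FCS, antibiotics and 2 mM glutamine at 37 °C, 5% CO2. Cells (3–8×10^3/well) were given compound after 24 h and exposed 72 h in triplicate, with DMSO at 0.5% final. MTT was added for 5 h, followed by SDS/0.01 M HCl overnight, then A570 as % of untreated control. IC50 came from a 4-PL fit over ≥4 experiments; RF = IC50 A2780 ADR/IC50 A2780.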

[12] = test system: A2780 ovarian adenocarcinoma cells; assay: MTT cross-resistance, sensitive ovarian cells; assay type: cell-based; conditions: Homo sapiens, A2780, 72 h, read-out: IC50 (μM)±SD A2780
Procedure, shortened: as §3

LoVo colon cancer cells = assay: MTT cross-resistance, sensitive colon cells; assay type: cell-based, human; conditions: 72 h, read-out: IC50 (μM)±SD LoVo
Procedure, shortened: (§4)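 LoVo, LoVo MDR and LoVo-OXP cells were grown in F-12 HAM'S with 10% FCS, antibiotics and 2 mM glutamine at 37 °C, 5% CO2. LoVo-OXP had been selected over 17 months in increasing oxaliplatin. Cells (3–8×10^3/well) were exposed 72 h in triplicate, with DMSO at 0.5% final. MTT was added for 5 h, followed by SDS/0.01 M HCl overnight, then A570. IC50 came from a 4-PL fit over ≥4 experiments; RF = IC50 resistant/IC50 LoVo.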

[13] = test system: LoVo MDR colon cancer cells; assay: MTT cross-resistance, multi-drug resistant cells; assay type: cell-based, human
Procedure, shortened: as §4

[14] = test system: LoVo‐OXP colon cancer cells; assay: MTT cross-resistance, oxaliplatin-resistant cells; assay type: cell-based, human
Procedure, shortened: as §4

[15] = test system: LoVo‐OXP colon cancer cells; conditions: as previously reported; cited from earlier work
[16] = RF=IC50 resistant cells/IC50 sensitive cells

Row | SMILES | IC50 [1] [µM] | IC50 [2] [µM] | IC50 [4] [µM] | IC50 [5] [µM] | IC50 [7] [µM] | IC50 (A375 melanoma cells) [µM] | IC50 [8] [µM] | also measured
1 | CC(=O)OC[C@H]1O[C@@H]([S-])[C@H](OC(C)=O)[C@@H](OC(C)=O)[C@@H]1OC(C)=O.CCP(CC)CC.[Au+] [Auranofin, 2,3,4,6‐tetra‐o‐acetyl‐ L‐thio‐β‐D‐glyco‐pyranosato ‐S‐(triethyl‐phosphine) gold(I)] | 1 ± 0.4 | 2 ± 0.8 | 0.1 ± 0.02 | 1 ± 0.2 | 1.6 ± 0.3 | 2.3 ± 1 | 0.9 ± 0.3 | apoptosis, cellular morphological changes (Hoechst 33258) (H157 cells [3]): brightly stained nuclei and morphological features typical of cells undergoing apoptosis; mitochondrial morphology (TEM) (H157 cells [6]): dramatic swelling of the mitochondria
2 | N.N.[Cl][Pt][Cl] [Cisplatin] | 12.1 ± 2.9 | 1.4 ± 0.3 | 11.3 ± 1.5 | 2.2 ± 1.3 | 5.9 ± 1.1 | 3.1 ± 0.4 | 8.8 ± 1 | IC50 [9]: 74.2 ± 8.9 µM; IC50 [10]: 52.5 ± 1.3 µM
3 | COc1cccc2c1C(=O)c1c(O)c3c(c(O)c1C2=O)C[C@@](O)(C(=O)CO)C[C@@H]3O[C@H]1C[C@H](N)[C@H](O)[C@H](C)O1 [Doxorubicin] |  |  |  |  |  |  |  | IC50 ([11]; Homo sapiens, A2780 ADR, 72 h, read-out: IC50 (μM)±SD A2780 ADR): 0.16 ± 0.03 µM; RF (A2780 ADR/A2780) [11, 16]: 16.0 –; IC50 [12]: 0.01 ± 0.001 µM; IC50 (LoVo colon cancer cells; Homo sapiens, LoVo): 1.1 ± 0.2 µM; IC50 ([13]; Homo sapiens, LoVo, 72 h, read-out: IC50 (μM)±SD LoVo MDR): 19.2 ± 2.3 µM; RF (LoVo MDR/LoVo) [13, 16]: 17.5 –
4 | O=C(O)C(=O)O.[NH-][C@@H]1CCCC[C@H]1[NH-].[Pt+2] [oxaliplatin] |  |  |  |  |  |  |  | RF (LoVo‐OXP/LoVo) [14, 16]: ND 13.0; IC50 ([14]; read-out: IC50 (μM)±SD LoVo‐OXP, 72 h, MTT test): 14.3 µM; resistance of LoVo OXP cells vs parental cells [15]: about 13 fold; IC50 (LoVo colon cancer cells; MTT test): 1.1 ± 0.6 µM
